Measurements published in ChEMBL document CHEMBL1144710, “epigenetic multiple ligands: mixed histone/protein methyltransferase, acetyltransferase, and class III deacetylase (sirtuin) inhibitors” (J Med Chem, 2008).
The source made the active and inactive calls. The rule behind the calls is not given here.

Experiments:
[1] = tested on: U-937; experiment: Induction of apoptosis in human U937 cells at 25 uM after 30 hrs; assay type: functional
Method in brief: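 Apoptosis read as caspase 3 activation by FACS, in U937 cells (RPMI, 10% fetal calf serum, 200000 cells/mL) exposed to 25 µM for 30 h.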

[2] = tested on: U-937; experiment: Inhibition of histone H3K4 methylation in human U937 cells at 50 uM after 24 hrs; assay type: functional, cell-based
Method in brief: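 U937 cells treated at 50 µM for 24 h. Histones extracted with Triton buffer, then 0.2 M HCl overnight at 4 °C. 3–10 µg run on 15% SDS-PAGE and immunoblotted with anti-monomethyl-H3K4, monomethyl-H4R3 or dimethyl-H3R17 (1:500, overnight 4 °C), ECL detection. Loading controls: total H4 (H3K4), Ponceau Red (Arg marks).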

[3] = biological target: T1, Histone-arginine methyltransferase CARM1 (Homo sapiens) (UniProt Q86X55); experiment: Inhibition of human recombinant CARM1 assessed as poly(A) binding protein 1 methylation at 100 uM
T1 sequence (whole entry): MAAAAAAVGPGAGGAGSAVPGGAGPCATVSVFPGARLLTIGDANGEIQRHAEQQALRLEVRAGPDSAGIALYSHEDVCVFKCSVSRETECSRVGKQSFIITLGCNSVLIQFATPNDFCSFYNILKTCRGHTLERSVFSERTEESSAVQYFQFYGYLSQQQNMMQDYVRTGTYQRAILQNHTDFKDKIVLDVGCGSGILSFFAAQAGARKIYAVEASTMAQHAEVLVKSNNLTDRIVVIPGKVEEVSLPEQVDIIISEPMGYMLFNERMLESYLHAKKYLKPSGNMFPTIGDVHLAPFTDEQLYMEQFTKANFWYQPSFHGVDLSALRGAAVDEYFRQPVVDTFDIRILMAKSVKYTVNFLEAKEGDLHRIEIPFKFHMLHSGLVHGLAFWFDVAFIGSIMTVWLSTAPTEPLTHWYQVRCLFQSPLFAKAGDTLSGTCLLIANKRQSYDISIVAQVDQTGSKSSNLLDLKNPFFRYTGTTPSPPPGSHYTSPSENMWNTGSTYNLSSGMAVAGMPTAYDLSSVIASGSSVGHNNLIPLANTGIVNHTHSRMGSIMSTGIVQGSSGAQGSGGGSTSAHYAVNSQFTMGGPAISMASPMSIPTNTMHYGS
Method in brief: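 Recombinant enzymes (0.2 µg) with substrate (0.5 µg: Npl3p for PRMT1, PABP1 for CARM1, histone H3 for SET7), 0.5 µM [3H]AdoMet and 100 µM compound in PBS pH 7.4 with 3.3% v/v DMSO, 90 min at 30 °C. Products separated by 10% SDS-PAGE, transferred to PVDF, detected by fluorography on film overnight.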

Activity [3]: Active
Structure (SMILES): O=C1/C(=C/c2cc(Br)c(O)c(Br)c2)COC/C1=C\c1cc(Br)c(O)c(Br)c1
Activity [1]: 27.9%
Activity [2]: Active
